Assay results published in ChEMBL document CHEMBL1151912, “ACE inhibitors hypothesis generation for selective design, synthesis and biological evaluation of 3-mercapto-2-methyl-propanoyl-pyrrolidine-3-imine derivatives as antihypertensive agents” (2009).
Calls of active or inactive are those of the source. The rule behind the calls is not given here.

Key:
Felis catus [1] = assay: Hypotensive activity in anesthetized normotensive cat at 0.0014 mmol/kg; type: functional, organism-based
Felis catus [2] = assay: Antihypertensive activity in anesthetized normotensive cat assessed as mean reduction of systolic blood pressure at 0.00246 mmol/kg; type: functional, Artery
Felis catus [3] = assay: Antihypertensive activity in anesthetized normotensive cat assessed as mean reduction of systolic blood pressure at 0.00246 mmol/kg relative to control; type: functional, Artery; set-up: scale not given: the % may be the effect or the level left
In short: (§1)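 Normotensive adult cats dosed at 0.00246 mmol/kg. Systolic and diastolic blood pressure recorded in mmHg and reported as mean ± SE. The value is the mean % change from the control group. Significance versus control was tested at p < 0.05.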

Felis catus [4] = assay: Antihypertensive activity in anesthetized normotensive cat assessed as mean reduction of diastolic blood pressure at 0.00246 mmol/kg; type: functional, Artery
Felis catus [5] = assay: Antihypertensive activity in anesthetized normotensive cat assessed as mean reduction of diastolic blood pressure at 0.00246 mmol/kg relative to control; type: functional, Artery; set-up: scale not given: the % may be the effect or the level left; in short: as §1
Felis catus [6] = assay: Hypotensive activity in anesthetized normotensive cat at 0.0012 mmol/kg; type: functional, organism-based
Felis catus [7] = assay: Hypotensive activity in anesthetized normotensive cat at 0.0031 mmol/kg; type: functional, organism-based
Felis catus [8] = assay: Hypotensive activity in anesthetized normotensive cat at 0.00285 mmol/kg; type: functional, organism-based

COc1ccc(CC2C(=O)CCN2C(=O)C(C)CS)cc1 (centres undefined)
Activity (Felis catus [1]): Active
Systolic blood pressure (Felis catus [2]): 104.9 mmHg
Activity (Felis catus [3]): 21.67%
Diastolic blood pressure (Felis catus [4]): 115 mmHg
Activity (Felis catus [5]): 8%

CCOC(=O)C(C)/N=C1\CCN(C(=O)C(C)CS)C1Cc1ccc(OC)cc1 (centres undefined)
Activity (Felis catus [6]): Active
Systolic blood pressure (Felis catus [2]): 93.3 mmHg
Activity (Felis catus [3]): 30.37%
Diastolic blood pressure (Felis catus [4]): 84 mmHg
Activity (Felis catus [5]): 32.8%

COc1ccc(CC2/C(=N/O)CCN2C(=O)C(C)CS)cc1 (centres undefined)
Activity (Felis catus [7]): Active
Systolic blood pressure (Felis catus [2]): 121.9 mmHg
Activity (Felis catus [3]): 9%
Diastolic blood pressure (Felis catus [4]): 109.7 mmHg
Activity (Felis catus [5]): 12.22%

C[C@H](CS)C(=O)N1CCC[C@H]1C(=O)O [CAPTOPRIL]
Systolic blood pressure (Felis catus [2]): 105.9 mmHg
Activity (Felis catus [3]): 20.91%
Diastolic blood pressure (Felis catus [4]): 97.6 mmHg
Activity (Felis catus [5]): 21.89%

COc1ccc(CC2/C(=N/CCO)CCN2C(=O)C(C)CS)cc1 (centres undefined)
Activity (Felis catus [8]): Active
Systolic blood pressure (Felis catus [2]): 106 mmHg
Activity (Felis catus [3]): 20.83%
Diastolic blood pressure (Felis catus [4]): 113.7 mmHg
Activity (Felis catus [5]): 9%
